Test results: ChEMBL document CHEMBL2311435, “Development of 18F-labeled picolinamide probes for PET imaging of malignant melanoma” (J Med Chem, 2013)

Columns and labels:
Conditions in all cases: in vivo
[1] = system: Brain; test: Biodistribution in brain of C57BL/6 mouse xenografted with mouse B16F10 cells at 3.7 MBq, iv after 1 hr by gamma-scintillation counting analysis; format: ADME, organism-based, B16-F10
Outline: (§1)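 1.0 × 10^6 B16F10 cells in PBS injected subcutaneously into the right shoulder of C57BL/6 mice, grown to 0.5 cm (~10 day). Tail-vein injection of about 3.7 MBq (100 μCi) 18F probe in PBS (0.1 M, pH 7.4). Killed at 1.0 or 2.0 h p.i. (n = 4 per group). Tissues excised, weighed and gamma-counted; uptake expressed as %ID/g, mean ± SD.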

[2] = Drug uptake in tumor of C57BL/6 mouse xenografted with mouse B16F10 cells at 3.7 MBq, iv after 0.5 hrs by PET imaging analysis; format: ADME, organism-based, Neoplasm, B16-F10
Outline: (§2)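 Static small-animal PET at 0.5, 1 and 2 h after tail-vein injection of ~3.7 MBq (100 μCi) into B16F10-bearing C57BL/6 mice (n = 4 per probe). Isoflurane anesthesia, 5% induction and 2% maintenance in O2. Decay-corrected images. ROI-derived %ID/g assumes 1 g/ml density, without attenuation correction. Mean ± SD.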

[3] = system: Liver; test: Biodistribution in liver of C57BL/6 mouse xenografted with mouse B16F10 cells at 3.7 MBq, iv after 2 hrs by gamma-scintillation counting analysis; format: ADME, organism-based, B16-F10; outline: as §1
[4] = system: Mus musculus; test: Biodistribution in tumor of C57BL/6 mouse xenografted with mouse B16F10 cells at 3.7 MBq, iv after 2 hrs by gamma-scintillation counting analysis; format: ADME, organism-based, Neoplasm, B16-F10; outline: as §1
[5] = system: Liver; test: Biodistribution in liver of C57BL/6 mouse xenografted with mouse B16F10 cells at 3.7 MBq, iv after 1 hr by gamma-scintillation counting analysis; format: ADME, organism-based, B16-F10; outline: as §1
[6] = system: Kidney; test: Biodistribution in kidney of C57BL/6 mouse xenografted with mouse B16F10 cells at 3.7 MBq, iv after 1 hr by gamma-scintillation counting analysis; format: ADME, organism-based, B16-F10; outline: as §1
[7] = Drug uptake in tumor of C57BL/6 mouse xenografted with mouse B16F10 cells at 3.7 MBq, iv after 2 hrs by PET imaging analysis; format: ADME, organism-based, Neoplasm, B16-F10; outline: as §2
[8] = system: Stomach; test: Biodistribution in stomach of C57BL/6 mouse xenografted with mouse B16F10 cells at 3.7 MBq, iv after 2 hrs by gamma-scintillation counting analysis; format: ADME, organism-based, B16-F10; outline: as §1
[9] = system: Nucleic Acid; test: Ratio of drug uptake in tumor to lungs of C57BL/6 mouse xenografted with mouse B16F10 cells at 3.7 MBq, iv after 1 hr by gamma-scintillation counting analysis; format: ADME, organism-based, B16-F10
Outline: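 Same subcutaneous B16F10 model and tail-vein dose of about 3.7 MBq (100 μCi), n = 4 per group. Dissection at 1 or 2 h p.i. Gamma-counter %ID/g of tumor divided by that of blood, lung, liver or muscle, given as mean ± SD.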

[10] = system: Pancreas; test: Biodistribution in pancreas of C57BL/6 mouse xenografted with mouse B16F10 cells at 3.7 MBq, iv after 2 hrs by gamma-scintillation counting analysis; format: ADME, organism-based, B16-F10; outline: as §1
[11] = system: Heart; test: Biodistribution in heart of C57BL/6 mouse xenografted with mouse B16F10 cells at 3.7 MBq, iv after 2 hrs by gamma-scintillation counting analysis; format: ADME, organism-based, B16-F10; outline: as §1
[12] = system: Zone of skin; test: Biodistribution in skin of C57BL/6 mouse xenografted with mouse B16F10 cells at 3.7 MBq, iv after 2 hrs by gamma-scintillation counting analysis; format: ADME, organism-based, B16-F10; outline: as §1
[13] = Drug uptake in tumor of C57BL/6 mouse xenografted with mouse B16F10 cells at 3.7 MBq, iv after 1 hr by PET imaging analysis; format: ADME, organism-based, Neoplasm, B16-F10; outline: as §2

## CCN(CC)CCNC(=O)c1ccc([18F])cn1
[1]
  Drug uptake: 1.28 % ID/g
[2]
  Drug uptake: 12.74 % ID/g
[3]
  Drug uptake: 3.32 % ID/g
[4]
  Drug uptake: 16.97 % ID/g
[5]
  Drug uptake: 4.71 % ID/g
[6]
  Drug uptake: 3.32 % ID/g
[7]
  Drug uptake: 16.87 % ID/g
[8]
  Drug uptake: 1.47 % ID/g
[9]
  Ratio: 9.94
[10]
  Drug uptake: 0.61 % ID/g
[11]
  Drug uptake: 0.59 % ID/g
[12]
  Drug uptake: 0.68 % ID/g
[13]
  Drug uptake: 16.61 % ID/g
